These results are taken from ChEMBL document CHEMBL4513216, “Probing the Open Global Health Chemical Diversity Library for Multistage-Active Starting Points for Next-Generation Antimalarials” (ACS Infect Dis, 2020).

The nature of the data set: Toxicity liver stage against HepG2, at 10uM. Format: cell-based. More on the design: test concentration 10 uM, cell line HepG2-A16-CD81EGFP. The note with it: human, HepG2-A16-CD81EGFP cells; read-out: INHIBITION
In short, it runs like this: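 Uninfected HepG2-A16-CD81EGFP cells, 3 × 10^3 per well, 1536-well, plated on prespotted compound at 10 μM final, parasite-free screening media added to match infected plates; puromycin 10 μM positive, DMSO 0.5% negative; run in parallel with 48 h PbLuc assay at 37 °C, 5% CO2; viability by CellTiter-Glo luminescence, normalized to controls.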
On to `CCOCCCNC(=O)C(NC(=O)Cc1cccs1)c1ccccc1` (centres undefined), for which the cytotoxicity at 10 µM was 12.3%. The figure for `COCCN1C[C@H]2CN(C(=O)c3ccno3)CCN2C1=O` is 1.29%; for `COC(=O)c1ccc(-c2ccc(/C=C3\C(=O)NC(=N)N3C)o2)cc1` it is -66.3%; for `COc1cnc(CSc2nnc(C)s2)cc1OCC(N)=O` it is 8.52%. The figure for `O=C1CC2(CCN(C(=O)c3ccccn3)CC2)Oc2c(Br)cc(Br)cc21` is 11.5%; for `CC(C)CN1CC(O)CN(S(=O)(=O)c2ccc(F)cc2)CC1=O` (centres undefined) it is 2.99%. The same measure for `COc1ccccc1C(=O)N1CC(=O)N(CC2CC2)CC(O)C1` (centres undefined): 5.99%. In the case of `COC(=O)c1ccc(C2CC(=O)Nc3c2cnn3C)cc1` (centres undefined), the cytotoxicity at 10 µM was -2.56%. The figure for `O=C(Cn1cnc2ccsc2c1=O)NCCCc1nnc2ccccn12` is 1.43%; for `O=C(CCn1ccc(=O)[nH]c1=O)N1CCC(Oc2ccccn2)CC1` it is -1.47%.

Take `Cn1cnc(S(=O)(=O)NCC2(O)CCOc3ccccc32)c1` (centres undefined): the cytotoxicity at 10 µM was determined as 12%. As for `CS(=O)(=O)N1CCCC12CCCN(C(=O)c1cc(F)cc(F)c1)C2` (centres undefined), the cytotoxicity at 10 µM is -140%.

For the molecule `Cc1ccc(NC(=O)CC2Cn3ncnc3NC2=O)cc1C` (centres undefined), the cytotoxicity at 10 µM worked out at 10.5%. For the molecule `CCOCCCNC(=O)CN(c1cc(C)cc(C)c1)S(C)(=O)=O`, the cytotoxicity at 10 µM was 4.48%. Turning to `Cn1ncc2c1NC(=O)CC2c1ccc(Cl)cc1Cl` (centres undefined), the cytotoxicity at 10 µM was found to be 59.9%. The same measure for `O=C1CO[C@@H]2CN(S(=O)(=O)c3ccccc3)C[C@H]2N1CC1CC1`: -3.1%. `CCC(C)NC(=O)c1ccn(COc2ccccc2Cl)n1` (centres undefined): the cytotoxicity at 10 µM came to 5.75%. Turning to `CC[C@@H](Cn1ncc2ccccc2c1=O)NC(=O)c1ccco1`, the cytotoxicity at 10 µM is 8.44%. The same measure for `CN(C(=O)c1ccccc1F)[C@@H]1CC[C@@H](O)[C@@H]1O`: -6.11%; for `CN(C)c1cc(C2CCCN(C(=O)c3ccc(=O)[nH]n3)C2)ccn1` (centres undefined): -9.04%; for `Cn1ncc(Cl)c1C(=O)N1CCc2nc3sccc3c(=O)n2CC1`: -26.7%. The same measure for `CN(C(=O)c1ccnn1C)[C@@H]1CCC[C@@H](Oc2ccccc2)[C@@H]1O`: -35.9%; for `Cc1ccccc1CN(C)C(=O)c1cc(C2CCCN2C)ccn1` (centres undefined): -4.76%; for `Cc1noc2nc(C3CCCN(Cc4ccncc4)C3)cc(C(F)F)c12` (centres undefined): -16.7%. The figure for `CNC(=O)C1(c2cnccn2)CCCN1C(=O)c1c(F)cccc1F` (centres undefined) is -24.1%. For the molecule `Cc1csc(C(Cc2ccsc2)NC(=O)Cn2cccnc2=O)n1` (centres undefined), the cytotoxicity at 10 µM was -22.2%. The figure for `O=c1c2ccccc2nc2n1C(CSc1ccc(Cl)cc1Cl)CN2` (centres undefined) is 6.01%; for `c1ccc(-c2nc(CCNCc3ccccn3)co2)cc1` it is -1.89%. The figure for `CCN(C)S(=O)(=O)c1c(F)cc(NC(C)=O)cc1F` is -40.7%; for `CC(C)c1noc(CCC(=O)Nc2cc(F)ccc2F)n1` it is -15.4%.

On to `Cc1cc(CN(C)C(=O)NC(C)Cc2ccco2)no1` (centres undefined), for which the cytotoxicity at 10 µM was 6.62%. With `Cc1cn2c(n1)CCC(NS(=O)(=O)c1ccc(C)s1)C2` (centres undefined), the cytotoxicity at 10 µM is 12.9%. As for `CCC(C)(CC(=O)OC)NC(=O)c1ccc(C(C)=O)cc1` (centres undefined), the cytotoxicity at 10 µM was -4.89%. As for `Clc1cccc(N2CCC(NCc3ncc[nH]3)C2)c1` (centres undefined), the cytotoxicity at 10 µM amounted to 7.41%. The figure for `Cc1n[nH]cc1CNC(=O)[C@H]1CCCCN1C(=O)OC(C)(C)C` is -0.311%; for `CC(C)(C)c1cnc(CNCC2CCCN2c2cccnn2)o1` (centres undefined) it is -2.2%; for `CCc1nccn1C1CCCN(C(=O)c2ccnc(C)n2)C1` (centres undefined) it is -1.12%. Take `Cc1sc2nc(C(F)(F)F)nc(N3CCC(NS(C)(=O)=O)CC3)c2c1C`: the cytotoxicity at 10 µM was -17%. The figure for `CC(=O)N1CCN(c2nc(C(F)(F)F)nc3sc(C)c(C)c23)CC1` is -4.33%; for `Cn1cc(S(=O)(=O)N2CCCC2Cn2ccnc2)cn1` (centres undefined) it is 6.58%; for `CC(C)c1noc(CS(=O)(=O)Cc2nc(C(C)C)no2)n1` it is -7.85%. The figure for `CCN(Cc1cccc(NC(=O)COC)c1)C(C)=O` is -125%; for `Cn1cc(C(=O)N(Cc2ccco2)Cc2cccs2)ccc1=O` it is -0.0261%. Regarding `O=C(NC1CCN(c2ccccc2Br)C1)c1c[nH]nn1` (centres undefined), the cytotoxicity at 10 µM is -17.9%. The figure for `CC(C)N(Cc1ccccn1)C(=O)CCC(=O)c1ccccc1` is 3.33%. Consider `Cc1cc(C)n(C2CN(CC(O)Cn3cccn3)C2)n1` (centres undefined), for which the cytotoxicity at 10 µM was -5.09%. The same measure for `NS(=O)(=O)c1cnn(-c2ccc(NC(=O)CC3CCCC3)cn2)c1`: 6.74%. The figure for `CN1CCN(S(=O)(=O)c2ccc(Cl)c(Cl)c2)c2cnccc21` is 5.57%; for `CCN1CCc2c(cccc2NC(=O)CN(C)C2CCSC2)C1` (centres undefined) it is -47%; for `COc1cccc(C(=O)NC(C)CCN2CCOCC2)c1F` (centres undefined) it is -45.2%. The same measure for `Cc1nc([C@@H]2C[C@@H]3CCN(C(=O)Cc4cccc(F)c4)C[C@H]3O2)no1`: 4.17%. On to `Cc1nc([C@@H]2C[C@@H]3CCN(C(=O)Cc4ccsc4)C[C@H]3O2)no1`, for which the cytotoxicity at 10 µM worked out at 1.85%. Regarding `CSCCC(=O)N1CCCN(c2ccccc2C)CC1`, the cytotoxicity at 10 µM is -9.31%. In the case of `COCCN(Cc1sccc1C)C(=O)COc1ccccc1O`, the cytotoxicity at 10 µM is -145%. On to `O=C(C1CCCO1)N1CCC(Cn2cc(C3CCCC3)nn2)CC1` (centres undefined), for which the cytotoxicity at 10 µM worked out at 5.61%. As to `CCc1noc(CN(C)C(=O)c2ccccc2-c2ncn[nH]2)n1`, the cytotoxicity at 10 µM came to 16.7%.

Turning to `Cc1ccnc(Cn2cc(-c3cccc(C(C)N(C)C)c3)nn2)c1` (centres undefined), the cytotoxicity at 10 µM worked out at 1.74%. The same measure for `CCCOCC1CCN(C(=O)Cn2cccc(C(F)(F)F)c2=O)C1` (centres undefined): -16.3%; for `CCn1cc(CN(C)c2nc(C)c3ccc(S(C)(=O)=O)cc3n2)cn1`: 48.8%; for `Cc1nc2c(NC(CC(C)(C)C)c3cccnc3)ncnc2o1` (centres undefined): 4.24%.

As for `Cc1ccc(OCC2CCCN(c3nc(CO)cs3)C2)cc1` (centres undefined), the cytotoxicity at 10 µM is 5.4%. With `Cc1cc(C(=O)N2CCn3nc(C(=O)NC4CC4)cc3C2)nc(C)n1`, the cytotoxicity at 10 µM turned out to be 1.15%. The figure for `O=S1(=O)C[C@@H]2[C@H](C1)N(Cc1ncc[nH]1)CCN2CCCc1ccccc1` is 0.662%. As to `CC(C)NS(=O)(=O)c1cc(C(=O)O)cc(-c2ccc3c(c2)OCCO3)c1`, the cytotoxicity at 10 µM is -2.34%.

Take `O=C(CCn1ccnc1)N1CC[C@@H](c2ccc3ccccc3c2)[C@H](O)C1`: the cytotoxicity at 10 µM is -0.288%. Turning to `Nc1cc(N2CCCC(Cc3ccc(F)cc3F)(C(=O)O)C2)ncn1` (centres undefined), the cytotoxicity at 10 µM came out at 10.6%. The same measure for `Cc1ccc(C(=O)NC2CCN(C)CC2)cc1N(C)S(C)(=O)=O`: -0.853%; for `CN(CC1CCCN1C)c1nccc(C2CCCC2)n1` (centres undefined): -12.9%; for `O=C(N1CCC(Oc2ccncc2)CC1)C1(c2ccc(F)cc2)CC1`: -7.66%. For the molecule `Cc1cnn(CCNCc2cc(C#N)ccc2F)c1`, the cytotoxicity at 10 µM is -10.1%.

As to `CNC(=O)CN1CCC(NC(=O)N(C)Cc2c(C)noc2C)CC1`, the cytotoxicity at 10 µM was 2.1%. Take `CCCN1CCCC1Cn1nc(C)cc1C` (centres undefined): the cytotoxicity at 10 µM was -7.72%.

For the molecule `CCN(CC1CCOC1)C(=O)c1cnc2onc(C)c2c1` (centres undefined), the cytotoxicity at 10 µM was -10.4%. Turning to `COc1ccccc1CC(=O)NS(=O)(=O)c1ccc(C(N)=O)cc1`, the cytotoxicity at 10 µM was -5.2%. Turning to `Cc1cc(NC(=O)CN2CCc3cnc(C)nc3C2)on1`, the cytotoxicity at 10 µM is -5.33%. Turning to `COc1ccc(-c2nc(CN3CCc4c(ncn4C)C3)cs2)cc1`, the cytotoxicity at 10 µM is 3%. For the molecule `Cc1cc(C(=O)NCc2ccnc(N(C)C)c2)c(C)o1`, the cytotoxicity at 10 µM was -2.43%. As to `CC1CCCCN1CCNC(=O)c1ccn(-c2ccc(F)cc2)n1` (centres undefined), the cytotoxicity at 10 µM is -1.91%. On to `CC(=O)N(Cc1noc(C)n1)C1CCN(CCOc2ccccc2)C1` (centres undefined), for which the cytotoxicity at 10 µM was -2.04%. The same measure for `Cc1[nH]c2c(C)cccc2c1CC(=O)N(C)CCN(C)C`: 1.14%.

Consider `CC(=O)N1[C@H](Cn2cncn2)C[C@@H]2CN(Cc3ccccn3)CC[C@@H]21`, for which the cytotoxicity at 10 µM was determined as 0.732%. `Cc1noc(C)c1S(=O)(=O)N1CCc2nc(C3CCNCC3)ncc2C1`: the cytotoxicity at 10 µM was -22.9%.

Turning to `CC(C)(C)C(=O)N1C[C@H](c2ccsc2)[C@H]2CN(C3CCCC3)CC[C@H]21`, the cytotoxicity at 10 µM is 2.33%.

Regarding `Cc1ccc(CNC(=O)CN2CCN(CC(O)C3CC3)CC2)cc1` (centres undefined), the cytotoxicity at 10 µM was 4.91%. For `CN(C)C(=O)[C@H]1CO[C@H]2CCN(c3ncc(F)cn3)C[C@H]2C1`, the cytotoxicity at 10 µM stood at 7.75%. On to `CS(=O)(=O)N1CCC2(CCCN(Cc3ccccn3)C2)CC1`, for which the cytotoxicity at 10 µM was -121%. Regarding `Cc1cccc(CN2CC[C@H]3O[C@H](C(=O)Nc4cnccn4)CC[C@H]32)n1`, the cytotoxicity at 10 µM is -144%. The same measure for `Cc1ccc(CN2CCC3(CC2)OC(C(=O)N(C)C)c2ccccc23)o1` (centres undefined): 4.34%.

Turning to `O=C([C@@H]1CCO[C@@H]2CCN(CC3CCOCC3)C[C@H]21)N1CCCO1`, the cytotoxicity at 10 µM stood at 7.37%.

With `O=C(c1cccnc1)N1CCC2(CC1)CC(Oc1ccccc1)CO2` (centres undefined), the cytotoxicity at 10 µM was found to be 1.65%.

Regarding `Cc1nc(CN2CCC3(CC2)NC(=O)CC3c2ccccc2)cs1` (centres undefined), the cytotoxicity at 10 µM came out at 4.33%. For `c1cc(CN2CCOCC3(C2)CN(Cc2nccs2)CCO3)ccn1` (centres undefined), the cytotoxicity at 10 µM stood at 2.14%. The same measure for `CCn1cc2[nH]c(OC)c(CNC(=O)C3CCCN(C)C3)cc-2c1=O` (centres undefined): 11.3%; for `COCC1N(C(=O)c2ccco2)C2CCC1(O)CC2` (centres undefined): 1.4%.
